According to the EternaBench riboswitch data:

Test system: MS2 coat protein
Test: apparent Kd, MS2 coat protein; higher = weaker binding; RNA-MaP array; FMN 200 µM where present
Outline: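 In 100 mM Tris-HCl pH 7.5, 80 mM KCl, 4 mM MgCl2, BSA, DTT, yeast tRNA and Tween-20, SNAP-549-labelled MS2 coat protein was titrated from 0.7 or 1.5 nM, doubling to 3 µM, over designs transcribed by stalled E. coli RNA polymerase on Illumina sequencing-chip clusters. This was done first without ligand, then with ligand held constant. After green signal was normalised to red-channel RNA signal and control-cluster median Fmax, the apparent Kd was taken as the median of filtered per-cluster binding-curve fits.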

[1] = designed as: ON switch for flavin mononucleotide, no ligand
[2] = ligand present: flavin mononucleotide, designed as: ON switch for flavin mononucleotide
[3] = designed as: OFF switch for flavin mononucleotide, no ligand
[4] = ligand present: flavin mononucleotide, designed as: OFF switch for flavin mononucleotide

UUACCUCAUGAGAAGGACAUGAGGAUCACCCAUGUAGGAUAUCGUGGGAGACAGGUAUUGAAUCUUCGGAUUCAAUACCUGUCU
apparent Kd [1]: 418 nM | apparent Kd [2]: 25.5 nM

UUACCUUAUGAGAAGGCGAUCAUGAAACAUGAUCGAGGAUAUCAUGUAAACAUGAGGAUCACCCAUGUAUGGGUAUUAUGGUAA
apparent Kd [1]: 213 nM | apparent Kd [2]: 28.5 nM

UUACUAUCACAGAAGGCUGGAUAGUAUAUAGACGGAGGAUAUGUGACAUGAGGAUCACCCAUGUUUCACCGACAUGAGGAUCAA
apparent Kd [3]: 22.5 nM | apparent Kd [4]: 54.1 nM

UUACUAUUGCAGAAGGCUCAAUAAUAUAUAAAGGGAGGAUAUGCAACAUGAGGAUCACCCAUGUUUCACCCAUAUGAGGAUCAC
apparent Kd [3]: 9.51 nM | apparent Kd [4]: 13 nM

UUACUCAUGUAAGGAUAUGCAGUCGUUUCGGCUGCAGAAGGUACUAUAAUACAUGAGGAUCACCCAUGUCUUUUUAAUUUUUAC
apparent Kd [1]: 112 nM | apparent Kd [2]: 41 nM

UUAGGAUCAGGAUAUGAUGUUUUAAACAUGAGGAUCACCCAUGUAGAUCCUGAUUCAACAUCAGAAGGGAUAAUUU
apparent Kd [4]: 21.5 nM

UUAUAAAGAGUGAGGAUAUGCUGGUCCAUGGAUCAGCAGAAGGCACAUGAGGAUCACCCAUGUAAAAUAAUAUU
apparent Kd [3]: 18.3 nM | apparent Kd [4]: 37.6 nM

UUAUACGCUGAGGAUAUCAUCACUGAGAGGUGAUGAGAAGGCGGUACAUGAGGAUCACCCAUGUCUAUGGGCAG
apparent Kd [3]: 291 nM | apparent Kd [4]: 418 nM

UUAUACGUUGAGGAUAUGCGAUUUAGUAUAGUUGUAGAAGGCGAUACAUGAGGAUCACCCAUGUUUAUGGGCAU
apparent Kd [3]: 328 nM | apparent Kd [4]: 257 nM

UUAUAUAGUGUGAGGAUAUGCUGGUCCUUGGAUCAGCAGAAGGCACAUGAGGAUCACCCAUGUAAUAUAUUAUU
apparent Kd [3]: 67.1 nM | apparent Kd [4]: 156 nM

UUAUGAGCGAUAGGAUAUACUGAGAUUGAAUGGGUAGAAGGAUCGAUCGUGUGGAAGACAUGAGGAUCACCCAUGUUACGGGCC
apparent Kd [1]: 56 nM | apparent Kd [2]: 166 nM

UUAUGCUGAGAGAAGGUUCAAACUACAUAUUGCGCACAUGAGGAUCACCCAUGUUGGUGAAUAAGAAAGGAUAUUUUACUGUAU
apparent Kd [3]: 63.2 nM | apparent Kd [4]: 43.1 nM

UUAUGCUUAGAGAAGGUUCAAACUACAUAUUGCGCACAUGAGGAUCACCCAUGUUGGUGAAUAAGAAAGGAUAUUUGACUGUGC
apparent Kd [3]: 245 nM | apparent Kd [4]: 171 nM

UUAUGUUUUGUAGGAUAUCAUUAGAUUUGUAAUUUAAUUGUAAUUUAGAUAUGAGAAGGACAUUUACAUGAGGAUCACCCAUGU
apparent Kd [3]: 16.1 nM | apparent Kd [4]: 11.5 nM

UUAUGUUUUGUAGGAUAUCAUUAGUUAUGUAUUAUAAUUGAAAUUUUGUUAUGAGAAGGACAUUUACAUGAGGAUCACCCAUGU
apparent Kd [3]: 13.9 nM | apparent Kd [4]: 9.9 nM

UUAUUAUAUGUAGGAUAUGCAUAUUAUUAUUAUGCAGAAGGACAUGAGGAUCACCCAUGUAUAUUGUUAUUAUAUAUUAUAUAU
apparent Kd [3]: 25.5 nM | apparent Kd [4]: 37 nM

UUAUUAUAUGUAGGAUAUGCGUAUUAUUGUUAUGCAGAAGGACAUGAGGAUCACCCAUGUAUAUUAUUGUUAUGUAUUAUAUAU
apparent Kd [3]: 30.5 nM | apparent Kd [4]: 69.3 nM

UUAUUAUAUGUAGGAUAUGUAUAUUAUUAUUGUGCAGAAGGACAUGAGGAUCACCCAUGUAUAUUAUUAUUAUAUAUUAUAUAU
apparent Kd [3]: 21.4 nM | apparent Kd [4]: 17.1 nM

UUAUUGUGAGGAUAUCCAAUAUAUGACAUGAGGAUCACCCAUGUUUCCACUCGUACCUCCGGAGAAGGCACUUAUU
apparent Kd [3]: 32.7 nM | apparent Kd [4]: 29.4 nM

UUAUUUAGGUAGGAUAUCGAUAUCAAUCCCUAUCGAGAAGGGUCUACAUGAGGAUCACCCAUGUUAGCAUGUUU
apparent Kd [3]: 21.2 nM | apparent Kd [4]: 19.2 nM

UUAUUUAGGUAGGAUAUCGAUAUUAAUCCCUAUCGAGAAGGGUCUACAUGAGGAUCACCCAUGUUAGCAUGUUU
apparent Kd [3]: 21.5 nM | apparent Kd [4]: 21.3 nM

UUAUUUAGUGUGAGGAUAUGCUGGUCCAUAGAUCAGCAGAAGGCACAUGAGGAUCACCCAUGUAAUAUAUUAAU
apparent Kd [3]: 26.5 nM | apparent Kd [4]: 202 nM

UUAUUUAUACAAGGAUAUCAAUUAUAUACAAAUCCAACAUGAGGAUCACCCAUGUUUUAUUUUUUUGAGAAGGUGUAUUGUCAG
apparent Kd [1]: 32.8 nM | apparent Kd [2]: 32 nM
